Assay [1] has as its target G-protein coupled receptor 68 (Mus musculus) (UniProt Q8BFQ3). Description: Positive allosteric modulation of mouse GPR68 expressed in HEK293T cells co-expressing Gs assessed as stimulation of proton-mediated cAMP production by measuring efficacy cooperativity in HBSS buffer containing pH 6.8 to 8.2 HEPES/pH 8.3 to 8.6 TAPS measured after 20 to 30 mins in presence of PDE inhibitor Ro 20-1724 by luciferase-glo reporter gene assay. Type of assay: functional, cell-based. The essentials: (§1)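 α, β and KB obtained by fitting proton responses with and without modulator to the standard allosteric operational model. Overall index is log(αβ/KB). Values are mean ± SEM from ≥3 independent assays, each run in triplicate or quadruplicate.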
On the technique in general: Changes in cAMP serve as a functional read-out for many G protein-coupled receptors.

The target of assay [2] is T1, Adenosine receptor A2a (Homo sapiens, UniProt P29274). Description: Displacement of [3H]ZM241385 from recombinant human A2A receptor incubated for 90 mins under dark condition by microbeta scintillation method.
T1 sequence (P29274 whole entry): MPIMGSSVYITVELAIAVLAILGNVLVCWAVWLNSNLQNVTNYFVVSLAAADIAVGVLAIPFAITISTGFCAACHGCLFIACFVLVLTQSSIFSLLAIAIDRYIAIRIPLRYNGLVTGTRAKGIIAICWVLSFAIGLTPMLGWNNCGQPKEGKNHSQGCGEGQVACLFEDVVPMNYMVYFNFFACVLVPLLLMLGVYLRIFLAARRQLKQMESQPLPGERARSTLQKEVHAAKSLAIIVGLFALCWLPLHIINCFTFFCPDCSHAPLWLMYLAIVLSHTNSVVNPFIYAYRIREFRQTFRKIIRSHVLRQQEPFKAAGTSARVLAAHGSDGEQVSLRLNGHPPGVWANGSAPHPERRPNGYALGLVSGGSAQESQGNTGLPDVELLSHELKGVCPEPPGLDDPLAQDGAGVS
In assay [3] the target is G-protein coupled receptor 65 (Homo sapiens) (UniProt Q8IYL9). The assay is described as follows: Positive allosteric modulation of human GPR65 expressed in HEK293T cells co-expressing Gs assessed as stimulation of proton-mediated cAMP production at higher concentration in HBSS buffer containing pH 6.8 to 8.2 HEPES/pH 8.3 to 8.6 TAPS measured after 20 to 30 mins in presence of PDE inhibitor Ro 20-1724 by luciferase-glo reporter gene assay. Type of assay: functional, cell-based. In outline: (§2)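 Transient co-transfection of HEK293T with receptor and GloSensor plasmids using PEI, overnight, then replated in DMEM + 1% dFBS for 6–24 h. Luciferin 3.5 mM loaded for 1 h at 37 °C in HBSS/20 mM TAPS, pH 8.40. Proton series: Ca/Mg-free HBSS with MES (pH 5.60–6.70), HEPES (6.80–8.20) or TAPS (8.30–8.60), plus 10 μM Ro 20-1724. BSA 1 mg/mL added where solubility required. Luminescence read at 20–30 min. At least six 16-point proton curves across modulator concentrations, quadruplicate, ≥3 independent assays.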
G-protein coupled receptor 65 (Homo sapiens), sequence (Q8IYL9 whole entry): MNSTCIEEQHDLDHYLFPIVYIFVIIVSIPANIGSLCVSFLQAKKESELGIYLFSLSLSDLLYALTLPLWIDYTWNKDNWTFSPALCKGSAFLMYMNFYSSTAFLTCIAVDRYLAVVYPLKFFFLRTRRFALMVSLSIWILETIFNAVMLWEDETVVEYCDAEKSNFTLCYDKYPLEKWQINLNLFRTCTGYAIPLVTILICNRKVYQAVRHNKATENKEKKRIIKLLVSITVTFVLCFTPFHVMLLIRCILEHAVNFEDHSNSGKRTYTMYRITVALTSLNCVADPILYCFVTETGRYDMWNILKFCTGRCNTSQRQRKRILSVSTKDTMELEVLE

Assay [4] deals with G-protein coupled receptor 68 (Mus musculus) (UniProt Q8BFQ3). The assay is described as follows: Positive allosteric modulation of mouse GPR68 expressed in HEK293T cells co-expressing Gs assessed as stimulation of proton-mediated cAMP production by measuring allosteric index in HBSS buffer containing pH 6.8 to 8.2 HEPES/pH 8.3 to 8.6 TAPS measured after 20 to 30 mins in presence of PDE inhibitor Ro 20-1724 by luciferase-glo reporter gene assay. It is filed as functional, cell-based. The essentials: as §1
G-protein coupled receptor 68 (Mus musculus), sequence (Q8BFQ3 whole entry): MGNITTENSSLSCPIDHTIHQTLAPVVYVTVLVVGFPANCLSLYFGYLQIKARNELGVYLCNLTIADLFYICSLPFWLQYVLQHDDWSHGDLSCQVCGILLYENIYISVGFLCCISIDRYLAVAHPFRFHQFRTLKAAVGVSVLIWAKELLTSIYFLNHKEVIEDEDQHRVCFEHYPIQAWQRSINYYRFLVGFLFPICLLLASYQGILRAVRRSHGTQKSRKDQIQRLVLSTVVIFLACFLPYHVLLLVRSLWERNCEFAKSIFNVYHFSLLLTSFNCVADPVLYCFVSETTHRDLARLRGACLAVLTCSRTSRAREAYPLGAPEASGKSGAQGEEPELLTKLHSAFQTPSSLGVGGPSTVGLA

For assay [5], the target named is G-protein coupled receptor 68 (Homo sapiens) (UniProt Q15743). The assay is described as follows: Positive allosteric modulation of human GPR68 expressed in HEK293T cells co-expressing Gs assessed as stimulation of proton-mediated cAMP production by measuring allosteric index in HBSS buffer containing pH 6.8 to 8.2 HEPES/pH 8.3 to 8.6 TAPS measured after 20 to 30 mins in presence of PDE inhibitor Ro 20-1724 by luciferase-glo reporter gene assay. It is filed as functional, cell-based. In outline: as §2
G-protein coupled receptor 68 (Homo sapiens), sequence (Q15743 whole entry): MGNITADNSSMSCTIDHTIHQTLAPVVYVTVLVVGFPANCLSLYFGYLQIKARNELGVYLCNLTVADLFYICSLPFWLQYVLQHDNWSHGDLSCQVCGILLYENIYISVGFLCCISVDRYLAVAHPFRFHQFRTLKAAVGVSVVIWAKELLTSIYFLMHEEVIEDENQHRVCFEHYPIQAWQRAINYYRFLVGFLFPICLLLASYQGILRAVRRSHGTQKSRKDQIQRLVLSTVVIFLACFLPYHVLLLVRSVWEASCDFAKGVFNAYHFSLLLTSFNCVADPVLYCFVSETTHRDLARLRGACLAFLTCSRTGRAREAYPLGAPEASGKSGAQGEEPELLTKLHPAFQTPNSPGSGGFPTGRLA

Assay [6] addresses T1, Adenosine receptor A2a. Description: Inverse agonist activity at recombinant human A2A receptor expressed in HEK293T cells co-expressing Gs assessed as decrease in cAMP accumulation measured after 15 mins by Glosensor chemiluminescence assay. It is filed as functional, cell-based.
The target of assay [7] is G-protein coupled receptor 68 (Homo sapiens) (UniProt Q15743). Description: Positive allosteric modulation of human GPR68 expressed in HEK293T cells co-expressing Gs assessed as stimulation of proton-mediated cAMP production by measuring efficacy cooperativity in HBSS buffer containing pH 6.8 to 8.2 HEPES/pH 8.3 to 8.6 TAPS measured after 20 to 30 mins in presence of PDE inhibitor Ro 20-1724 by luciferase-glo reporter gene assay. Type of assay: functional, cell-based. In outline: as §2

Assay [8] concerns the target Atypical chemokine receptor 3 (Homo sapiens, UniProt P25106). Description: Agonist activity at human ACKR3 expressed in HTLA cells assessed as stimulation of beta-arrestin recruitment at 1 uM incubated for 16 to 20 hrs by bright-glo luminescence assay. Type of assay: cell-based. A general note: Activated receptors often draw arrestin, which recruitment assays turn into a signal.

Assay [9] concerns the target T1, Adenosine receptor A2a. Description: Antagonist activity at recombinant human A2A receptor expressed in HEK293T cells co-expressing Gs assessed as inhibition of NECA-stimulated cAMP accumulation preincubated for 15 mins followed by NECA addition and measured after 15 mins by Glosensor chemiluminescence assay. It is filed as functional, cell-based.
The target in assay [10] is G-prodeshotein coupled receptor 4 (Homo sapiens) (UniProt P46093). The assay is described as follows: Positive allosteric modulation of human GPR4 expressed in HEK293T cells co-expressing Gs assessed as stimulation of proton-mediated cAMP production at higher concentration in HBSS buffer containing pH 6.8 to 8.2 HEPES/pH 8.3 to 8.6 TAPS measured after 20 to 30 mins in presence of PDE inhibitor Ro 20-1724 by luciferase-glo reporter gene assay. Type of assay: functional, cell-based. The essentials:
as §2

Assay [11] addresses T1, Adenosine receptor A2a. Description: Agonist activity at recombinant human A2A receptor expressed in HEK293T cells co-expressing Gs assessed as stimulation of cAMP accumulation measured after 15 mins by Glosensor chemiluminescence assay. It is filed as functional, cell-based.
Assay [12] has as its target G-protein coupled receptor 68 (Homo sapiens) (UniProt Q15743). Description: Positive allosteric modulation of human GPR68 expressed in HEK293T cells co-expressing Gs assessed as stimulation of proton-mediated cAMP production by measuring allosteric affinity cooperativity in HBSS buffer containing pH 6.8 to 8.2 HEPES/pH 8.3 to 8.6 TAPS measured after 20 to 30 mins in presence of PDE inhibitor Ro 20-1724 by luciferase-glo reporter gene assay. Type of assay: functional, cell-based. In outline:
as §2

Assay [13] addresses G-protein coupled receptor 68 (Mus musculus) (UniProt Q8BFQ3). The assay is described as follows: Positive allosteric modulation of mouse GPR68 expressed in HEK293T cells co-expressing Gs assessed as stimulation of proton-mediated cAMP production by measuring allosteric affinity cooperativity in HBSS buffer containing pH 6.8 to 8.2 HEPES/pH 8.3 to 8.6 TAPS measured after 20 to 30 mins in presence of PDE inhibitor Ro 20-1724 by luciferase-glo reporter gene assay. It is filed as functional, cell-based. The essentials: as §1

Consider one compound from ChEMBL document CHEMBL4406806, “Design, Synthesis, and Characterization of Ogerin-Based Positive Allosteric Modulators for G Protein-Coupled Receptor 68 (GPR68)” (J Med Chem, 2019).

Activity calls are given as the source filed them. No cut-off for these calls is given here.

Atypical chemokine receptor 3, sequence (P25106 whole entry): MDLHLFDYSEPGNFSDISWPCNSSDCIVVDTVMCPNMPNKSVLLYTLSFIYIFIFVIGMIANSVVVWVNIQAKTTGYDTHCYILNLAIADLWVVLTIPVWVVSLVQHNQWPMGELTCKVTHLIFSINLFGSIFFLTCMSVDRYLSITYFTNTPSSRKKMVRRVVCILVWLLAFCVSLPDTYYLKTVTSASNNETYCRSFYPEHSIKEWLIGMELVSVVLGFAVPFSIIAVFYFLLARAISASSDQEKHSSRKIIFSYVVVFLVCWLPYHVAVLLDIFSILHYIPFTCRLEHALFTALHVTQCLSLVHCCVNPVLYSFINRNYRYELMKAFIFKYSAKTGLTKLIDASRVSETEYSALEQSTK
G-prodeshotein coupled receptor 4 (Homo sapiens), sequence (P46093 whole entry, looked up): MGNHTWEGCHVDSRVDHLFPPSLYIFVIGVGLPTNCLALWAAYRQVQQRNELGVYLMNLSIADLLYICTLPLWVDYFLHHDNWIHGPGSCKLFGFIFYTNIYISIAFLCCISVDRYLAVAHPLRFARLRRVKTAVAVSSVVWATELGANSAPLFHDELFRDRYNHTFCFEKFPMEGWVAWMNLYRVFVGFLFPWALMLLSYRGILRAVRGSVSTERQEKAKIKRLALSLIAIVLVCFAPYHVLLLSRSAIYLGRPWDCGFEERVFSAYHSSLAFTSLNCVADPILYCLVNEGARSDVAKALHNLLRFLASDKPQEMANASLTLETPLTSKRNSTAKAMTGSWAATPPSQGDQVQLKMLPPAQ

For the compound `Nc1nc(NCc2ccc(Cl)cc2)nc(-c2ccccc2CO)n1`, the log(activity) in [1] is -0.02; in assay [7], 0.41; in assay [12] it was 0.49; in assay [13], 1.41. Further, the Ki (as a rule, a dissociation constant, usually derived from enzyme kinetics or from competition with a known ligand) on Adenosine receptor A2a [2] is 300 nM; on Adenosine receptor A2a [9] it was 6700 nM. Besides, the result (in assay [3]; in assay [8]; in assay [10]; at Adenosine receptor A2a [11]) was inactive. Moreover, the Activity index was determined as 5.68 in assay [4] and 6.11 in assay [5]. On Adenosine receptor A2a [6], the IC50 (commonly the concentration that gives 50% inhibition) stood at 1700 nM.
